The results in this text go back to ChEMBL document CHEMBL4304792, “Cinnamonitrile Adjuvants Restore Susceptibility to β-Lactams against Methicillin-Resistant Staphylococcus aureus” (ACS Med Chem Lett, 2019).

The source made the active and inactive calls. The calls are words filed in the database; no cut-off is given here.

The subject of assay [1] is Staphylococcus aureus. In words: Potentiation of oxacillin induced antibacterial activity against Staphylococcus aureus Mu50 NRS1 assessed as oxacillin MIC at 20 uM measured after 16 to 20 hrs in presence of 2% NaCl by microdilution broth method (reference value: 256 mg/L). The assay is classed as functional. (In general: Broth dilution looks for growth in wells or tubes with falling amounts of substance.)

The test system of assay [2] is Staphylococcus aureus. Kind of assay: Potentiation of oxacillin induced antibacterial activity against Staphylococcus aureus NRS384 assessed as oxacillin MIC at 16 uM measured after 16 to 20 hrs in presence of 2% NaCl by microdilution broth method (reference value: 32 mg/L). The assay is classed as functional.
For assay [3], the system named is Staphylococcus aureus. Kind of assay: Potentiation of oxacillin induced antibacterial activity against methicillin susceptible Staphylococcus aureus ATCC29213 assessed as reduction in oxacillin MIC at 20 uM measured after 16 to 20 hrs in presence of 2% NaCl by microdilution broth method. The assay is classed as functional. Put shortly:
(§1)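 Oxacillin MIC was measured against methicillin-susceptible strains with the adjuvant fixed at 20 μM. Potentiation was expressed as fold reduction of the oxacillin MIC relative to oxacillin alone.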

Assay [4] relates to Staphylococcus aureus. Kind of assay: Potentiation of oxacillin induced antibacterial activity against methicillin susceptible Staphylococcus aureus NRS11 assessed as reduction in oxacillin MIC at 20 uM measured after 16 to 20 hrs in presence of 2% NaCl by microdilution broth method. The assay is classed as functional. Put shortly: as §1
For assay [5], the system named is Staphylococcus aureus. Kind of assay: Potentiation of oxacillin induced antibacterial activity against Staphylococcus aureus MRSA252 assessed as oxacillin MIC at 20 uM measured after 16 to 20 hrs in presence of 2% NaCl by microdilution broth method (reference value: 256 mg/L). The assay is classed as functional.
In assay [6] the test system is Staphylococcus aureus. In words: Potentiation of oxacillin induced antibacterial activity against Staphylococcus aureus NRS70 assessed as oxacillin MIC at 8 uM measured after 16 to 20 hrs in presence of 2% NaCl by microdilution broth method (reference value: 64 mg/L). The assay is classed as functional.
For assay [7], the system named is Staphylococcus aureus. In words: Potentiation of oxacillin induced antibacterial activity against Staphylococcus aureus NRS70 assessed as oxacillin MIC at 20 uM measured after 16 to 20 hrs in presence of 2% NaCl by microdilution broth method (reference value: 64 mg/L). The assay is classed as functional.
Assay [8] relates to Staphylococcus aureus. In words: Potentiation of oxacillin induced antibacterial activity against Staphylococcus aureus NRS119 assessed as oxacillin MIC at 8 uM measured after 16 to 20 hrs in presence of 2% NaCl by microdilution broth method (reference value: 256 mg/L). The assay is classed as functional.
The test system of assay [9] is Staphylococcus aureus. Kind of assay: Synergistic antibacterial activity against methicillin resistant Staphylococcus aureus Mu50 NRS1 assessed as fractional inhibitory concentration index in presence of oxacillin by checkerboard assay. The assay is classed as functional. The method, boiled down:
(§2)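 Checkerboard combinations of the adjuvant with oxacillin were tested against MRSA strains NRS1, NRS70 and NRS384. The fractional inhibitory concentration index (FICI) was derived from the combination MICs, and each interaction was classed as synergistic or indifferent (additive).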

The subject of assay [10] is Staphylococcus aureus. In words: Inhibition of recombinant full length N-terminal Stre-tagged Staphylococcus aureus NCTC8325 STK1 expressed in Escherichia coli BL21 star (DE3) assessed as decrease in phosphorylation at 100 uM using MBP as substrate measured after 20 mins [33P] gammaATP by SDS-PAGE.
The subject of assay [11] is Staphylococcus aureus. In words: Inhibition of C-terminal His-tagged Staphylococcus aureus NCTC8325 RsbW expressed in Escherichia coli BL21 star (DE3) assessed as decrease in phosphorylation at 100 uM using RsbV as substrate measured after 20 mins in presence of [33P] gammaATP by SDS-PAGE.
The test system of assay [12] is Staphylococcus aureus. In words: Synergistic antibacterial activity against methicillin resistant Staphylococcus aureus NRS384 assessed as fractional inhibitory concentration index in presence of oxacillin by checkerboard assay. The assay is classed as functional. The method, boiled down:
as §2

In assay [13] the test system is Staphylococcus aureus. Kind of assay: Synergistic antibacterial activity against methicillin resistant Staphylococcus aureus NRS70 assessed as fractional inhibitory concentration index in presence of oxacillin by checkerboard assay. The assay is classed as functional. Put shortly:
as §2

Assay [14] has as its system Staphylococcus aureus. Kind of assay: Inhibition of N-terminal His-tagged Staphylococcus aureus NCTC8325 RsbV expressed in Escherichia coli BL21 star (DE3) assessed as decrease in phosphorylation at 100 uM measured after 20 mins in presence of [33P] gammaATP by SDS-PAGE.
The subject of assay [15] is Staphylococcus aureus. In words: Inhibition of recombinant […] N-terminal Stre-tagged Staphylococcus aureus NCTC8325 STK1 domain (1 to 348 residues) expressed in Escherichia coli BL21 star (DE3) assessed as decrease in phosphorylation at 100 uM using MBP as substrate measured after 20 mins in presence of [33P] gammaATP by SDS-PAGE.
The subject of assay [16] is Staphylococcus aureus. In words: Inhibition of N-terminal His-tagged Staphylococcus aureus capA1ct/B2 expressed in Escherichia coli BL21 star (DE3) assessed as decrease in phosphorylation at 100 uM using MBP as substrate measured after 20 mins in presence of [33P] gammaATP by SDS-PAGE.

In general, MIC refers to the lowest concentration found to suppress growth. As to `CS(=O)(=O)/C(C#N)=C/c1cc(Cc2ccc(Cl)c(Cl)c2)ccc1F`, the minimum inhibitory concentration (MIC) with Staphylococcus aureus [1] is 1 µg/mL; with Staphylococcus aureus [2], 0.25 µg/mL; with Staphylococcus aureus [5] it was 128 µg/mL; in the assay on Staphylococcus aureus [6] it was 8 µg/mL; in the assay on Staphylococcus aureus [7] it was ≤ 0.03 µg/mL; with Staphylococcus aureus [8] it was 0.5 µg/mL. The “fold change (FC)” value with Staphylococcus aureus [3] and in the assay on Staphylococcus aureus [4] was 2 - 10 each time.
As to `CS(=O)(=O)/C(C#N)=C/c1cc(-c2ccc(Cl)c(Cl)c2)ccc1F`, the MIC in the assay with Staphylococcus aureus [1] worked out at 2 µg/mL; in the assay on Staphylococcus aureus [2] it was 8 µg/mL; in the assay on Staphylococcus aureus [5], 128 µg/mL; with Staphylococcus aureus [6], 16 µg/mL; in the assay on Staphylococcus aureus [7], 0.12 µg/mL; with Staphylococcus aureus [8], 32 µg/mL. The “fold change (FC)” value in the assay with Staphylococcus aureus [3] and in the assay with Staphylococcus aureus [4] was 2 - 10 each time.
Consider `N#C/C(=C\c1cc(Cc2ccc(Cl)c(Cl)c2)ccc1F)S(=O)(=O)c1ccccn1`, for which the minimal inhibitory concentration (MIC) was ≤ 0.03 µg/mL in the assay on Staphylococcus aureus [1]; 0.12 µg/mL with Staphylococcus aureus [2]; 2 µg/mL in the assay on Staphylococcus aureus [5]; 4 µg/mL in the assay with Staphylococcus aureus [6]; ≤ 0.03 µg/mL in the assay with Staphylococcus aureus [7]; 16 µg/mL in the assay on Staphylococcus aureus [8]. In addition, the “fold change (FC)” value with Staphylococcus aureus [3] and in the assay on Staphylococcus aureus [4] was 2 - 10 in each case.
Regarding `CS(=O)(=O)/C(C#N)=C/c1cc(Cc2ccc(Cl)c(Cl)c2)ccc1OC(F)(F)F`, the minimal inhibitory concentration (MIC) was ≤ 0.03 µg/mL with Staphylococcus aureus [1]; 0.03 µg/mL with Staphylococcus aureus [2]; 0.25 µg/mL in the assay with Staphylococcus aureus [6]; ≤ 0.03 µg/mL in the assay on Staphylococcus aureus [7] (record 2); 0.06 µg/mL with Staphylococcus aureus [8]. The “fractional inhibitory concentration index (FICI)” value with Staphylococcus aureus [9] amounted to 0.28; with Staphylococcus aureus [12] it was 0.38; in the assay on Staphylococcus aureus [13], 0.28. Further, the “fold change (FC)” value in the assay on Staphylococcus aureus [3] and with Staphylococcus aureus [4] was 2 - 10 each time. Further, the inhibition entry in the assay on Staphylococcus aureus [10], in the assay on Staphylococcus aureus [11], in the assay with Staphylococcus aureus [14], with Staphylococcus aureus [15] and with Staphylococcus aureus [16] was “inactive” throughout. The minimum inhibitory concentration (MIC) result in the assay on Staphylococcus aureus [5] and with Staphylococcus aureus [7] was “Active” in each case.
With `CS(=O)(=O)/C(C#N)=C/c1c(F)ccc(Cc2ccc(Cl)c(Cl)c2)c1F`, the MIC in the assay on Staphylococcus aureus [1] was ≤ 0.03 µg/mL; with Staphylococcus aureus [2] it was 0.5 µg/mL; with Staphylococcus aureus [5], 64 µg/mL; in the assay on Staphylococcus aureus [6] it was 64 µg/mL; in the assay with Staphylococcus aureus [7] (record 2), ≤ 0.03 µg/mL; in the assay with Staphylococcus aureus [8], 4 µg/mL. Moreover, the “fold change (FC)” value in the assay on Staphylococcus aureus [3] and in the assay with Staphylococcus aureus [4] was 2 - 10 in each case. Besides, the minimum inhibitory concentration (MIC) entry in the assay on Staphylococcus aureus [7] was “Active”.
